# Experimental data pooled from the literature.
# Medium: plasma
Compound,host,route,dose,setting,half-life
CC(C)(Sc1ccncc1-c1ccc(C#N)c2ccccc12)C(=O)O,male human,oral,5 mg,"single dose, fasted, healthy volunteers",14.2 h
CC(C)(O)c1ccccc1-c1ccc2[nH]c(/C=C/c3ccc(C(F)(F)F)cc3)nc2c1,male human,oral,15 mg,"single dose, fasted, healthy volunteers",59.3 h
COc1cc(C(=O)NC2CCN(C)CC2)c(F)cc1Nc1ncc(C(F)(F)F)c(Oc2cccc3c2C(=O)N(C)C3)n1,human,oral,200 mg,"multiple doses, once daily, patients",20.4 h
CC(C)n1cc(C#N)c2cc(-n3cc(C(=O)O)cn3)ccc21,human,oral,50 mg,"single dose, fasted, healthy volunteers",7.1 h
c1cnc2ccc(Nc3nc(NC4CC4)c4nc[nH]c4n3)cc2c1,human,oral,200 mg/m²,patients,2.1 h
COCCOc1cnc2ccn([C@H](C)c3nnc4c(F)cc(-c5cnn(C)c5)cn34)c(=O)c2c1,human,oral,50 mg,"multiple doses, once daily, patients",15.3 h
CO[C@@H]1[C@H](OC(=O)N2CC(CCN3CCOCC3)C2)CC[C@]2(CO2)[C@H]1[C@@]1(C)O[C@@H]1CC=C(C)C,human,subcutaneous,2.4 mg,"single dose, healthy volunteers",0.69 h
C#C[C@]1(COP(=O)(O)OP(=O)(O)OP(=O)(O)O)O[C@@H](n2cnc3c(N)nc(F)nc32)C[C@@H]1O,human,oral,200 mg,single dose,116 h
CO[C@H]1CC[C@H](N2C(=O)CNc3ncc(-c4ccc(C(C)(C)O)nc4)nc32)CC1,human,oral,30 mg,patients,5.57 h
CS(=O)(=O)CCC#N,human,oral,1000 mg,"multiple doses, once daily",24.7 h
COc1ccc(-n2nc(C(N)=O)c3c2C(=O)N(c2ccc(N4CCCCC4=O)cc2)CC3)cc1,human,oral,20 mg,"single dose, healthy volunteers",~13 h
C[C@@H](Nc1cc(F)cc(F)c1)c1cc(C(=O)N(C)C)cc2c(=O)cc(N3CCOCC3)oc12,human,oral,30 mg,patients,3.79 h
COc1ccc([C@@H]2CN(C(=O)[C@@H](O)CO)C[C@@]2(C)[C@@H](C)O)cc1OC1CN(c2ccc(C)cn2)C1,human,oral,10 mg,"single dose, healthy volunteers",12.6 h
O=C(Nc1c(Cl)cncc1Cl)c1ccc(OC(F)F)c(OCC2CC2)c1,human,oral,0.375 mg,single dose,19.7 h
Nc1cc(C(F)(F)F)c(-c2cc(N3CCOCC3)nc(N3CCOCC3)n2)cn1,human,oral,100 mg/day,patients,30.6 h
CCNCCCNC/C=C\CNCCCNCC,human,intravenous,50 mg,"patients, infusion",0.18 h
Cn1cc(-c2ccc(S(=O)(=O)[C@@H]3C[C@@H](C(=O)NC4(C#N)CC4)N(C(=O)C4(C(F)(F)F)CC4)C3)c(C(F)(F)F)c2)cn1,human,oral,1 mg,"single dose, fasted, healthy volunteers",5.47 h
Cc1nc(-c2cn3c(n2)-c2ccc(-c4cnn(C(C)(C)C(N)=O)c4)cc2OCC3)n(C(C)C)n1,human,oral,2 mg,patients,28.1 h
